In ChEMBL document CHEMBL1142148, “Antibiotic susceptibility profile of bifidobacteria as affected by oxgall, acid, and hydrogen peroxide stress” (2007):
In brackets after ≈: the same amount, converted by molar mass.

How the values were obtained:
Bifidobacterium bifidum [1] = assay: Antimicrobial activity against 90 mins hydrogen peroxide-stressed Bifidobacterium bifidum BB12 after 18 hrs; format: functional
In short: (§1)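 Stress applied for 90 min at 37°C under anaerobic conditions, using MRS (initial pH 6.5) containing H2O2 at each strain's own inhibitory concentration. The H2O2 level was set beforehand by microplate tolerance testing. Challenged cells were regrown in MRS for 24 h (footnote: 18 h) before MIC testing by broth microdilution. Median of four repetitions.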

Bifidobacterium longum [2] = assay: Antimicrobial activity against 90 mins hydrogen peroxide-stressed Bifidobacterium longum ATCC 15707 after 18 hrs; format: functional; in short: as §1
Bifidobacterium bifidum [3] = assay: Antimicrobial activity against 90 mins hydrogen peroxide-stressed Bifidobacterium bifidum R0071 after 18 hrs; format: functional; in short: as §1
Bifidobacterium longum [4] = assay: Antimicrobial activity against 90 mins oxgall-stressed Bifidobacterium longum P/N 601377 after 18 hrs; format: functional
In short: (§2)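 Cells pelleted from mid-log MRS culture and resuspended in MRS (initial pH 6.5) with 0.3% (wt/vol) oxgall for 90 min anaerobically at 37°C. They were then regrown in MRS pH 6.5 for 24 h (footnote: 18 h) anaerobically and tested for MIC by the same broth microdilution assay. Median of four repetitions.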

[5] = test system: Bifidobacterium pseudolongum; assay: Antimicrobial activity against 90 mins oxgall-stressed Bifidobacterium pseudolongum ATCC 25562 after 18 hrs; format: functional; in short: as §2
Bifidobacterium bifidum [6] = assay: Antimicrobial activity against 90 mins oxgall-stressed Bifidobacterium bifidum ATCC 15696 after 18 hrs; format: functional; in short: as §2
Bifidobacterium animalis [7] = assay: Antimicrobial activity against 60 min 1 M HCl-stressed Bifidobacterium animalis ATCC 27536 after 18 hrs; format: functional
In short: (§3)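 Mid-log MRS culture pelleted and resuspended in MRS broth brought to pH 2.0 with 1 M HCl, held anaerobically at 37°C for 60 min, then subcultured in MRS (pH 6.5) for 24 h anaerobically before MIC testing by broth microdilution (as for unstressed cells). Table footnote gives 18 h anaerobic regrowth after the stress. MIC is the median of four repetitions.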

Bifidobacterium longum [8] = assay: Antimicrobial activity against 60 min 1 M HCl-stressed Bifidobacterium longum R0175 after 18 hrs; format: functional; in short: as §3
Bifidobacterium longum [9] = assay: Antimicrobial activity against 90 mins oxgall-stressed Bifidobacterium longum ATCC 15707 after 18 hrs; format: functional; in short: as §2
Bifidobacterium longum [10] = assay: Antimicrobial activity against Bifidobacterium longum P/N 601377; format: functional
In short: (§4)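 Broth microdilution in MRS plus 0.05% L-cysteine-HCl. Mid-log culture adjusted to OD650 0.1, giving about 2.5 × 10^4 to 5.0 × 10^4 CFU/well, then added to twofold serial dilutions of agent. Plates incubated anaerobically at 37°C for 18 h and read at OD650. MIC is the lowest concentration matching the uninoculated blank OD, taken as the median of four repeats.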

Bifidobacterium bifidum [11] = assay: Antimicrobial activity against Bifidobacterium bifidum R0071; format: functional; in short: as §4
Bifidobacterium bifidum [12] = assay: Antimicrobial activity against Bifidobacterium bifidum BB12; format: functional; in short: as §4
Bifidobacterium breve [13] = assay: Antimicrobial activity against Bifidobacterium breve R0070; format: functional; in short: as §4
Bifidobacterium breve [14] = assay: Antimicrobial activity against 90 mins hydrogen peroxide-stressed Bifidobacterium breve ATCC 15700 after 18 hrs; format: functional; in short: as §1
Bifidobacterium longum [15] = assay: Antimicrobial activity against 90 mins hydrogen peroxide-stressed Bifidobacterium longum ATCC 15708 after 18 hrs; format: functional; in short: as §1
Bifidobacterium longum [16] = assay: Antimicrobial activity against 90 mins hydrogen peroxide-stressed Bifidobacterium longum P/N 601377 after 18 hrs; format: functional; in short: as §1
Bifidobacterium animalis [17] = assay: Antimicrobial activity against 90 mins hydrogen peroxide-stressed Bifidobacterium animalis ATCC 27536 after 18 hrs; format: functional; in short: as §1
Bifidobacterium bifidum [18] = assay: Antimicrobial activity against 60 min 1 M HCl-stressed Bifidobacterium bifidum BB12 after 18 hrs; format: functional; in short: as §3
[19] = test system: Bifidobacterium thermophilum; assay: Antimicrobial activity against 90 mins oxgall-stressed Bifidobacterium thermophilum ATCC 25866 after 18 hrs; format: functional; in short: as §2
[20] = test system: Bifidobacterium pseudolongum; assay: Antimicrobial activity against 60 min 1 M HCl-stressed Bifidobacterium pseudolongum ATCC 25562 after 18 hrs; format: functional; in short: as §3
Bifidobacterium breve [21] = assay: Antimicrobial activity against Bifidobacterium breve ATCC 15700; format: functional; in short: as §4
Bifidobacterium animalis [22] = assay: Antimicrobial activity against Bifidobacterium animalis ATCC 27536; format: functional; in short: as §4
[23] = Antimicrobial activity against 90 mins oxgall-stressed Bifidobacterium infantis ATCC 15697 after 18 hrs; format: functional, Bifidobacterium longum subsp. infantis; conditions: Bifidobacterium longum; in short: as §2
Bifidobacterium longum [24] = assay: Antimicrobial activity against Bifidobacterium longum ATCC 15708; format: functional; in short: as §4
Bifidobacterium bifidum [25] = assay: Antimicrobial activity against 90 mins oxgall-stressed Bifidobacterium bifidum BB12 after 18 hrs; format: functional; in short: as §2
Bifidobacterium breve [26] = assay: Antimicrobial activity against 60 min 1 M HCl-stressed Bifidobacterium breve ATCC 15700 after 18 hrs; format: functional; in short: as §3
Bifidobacterium longum [27] = assay: Antimicrobial activity against Bifidobacterium longum ATCC 15707; format: functional; in short: as §4
Bifidobacterium bifidum [28] = assay: Antimicrobial activity against 90 mins oxgall-stressed Bifidobacterium bifidum R0071 after 18 hrs; format: functional; in short: as §2
[29] = Antimicrobial activity against 60 min 1 M HCl-stressed Bifidobacterium infantis ATCC 15697 after 18 hrs; format: functional, Bifidobacterium longum subsp. infantis; conditions: Bifidobacterium longum; in short: as §3
Bifidobacterium longum [30] = assay: Antimicrobial activity against 90 mins oxgall-stressed Bifidobacterium longum ATCC 15708 after 18 hrs; format: functional; in short: as §2
Bifidobacterium breve [31] = assay: Antimicrobial activity against 90 mins hydrogen peroxide-stressed Bifidobacterium breve R0070 after 18 hrs; format: functional; in short: as §1
Bifidobacterium bifidum [32] = assay: Antimicrobial activity against Bifidobacterium bifidum ATCC 15696; format: functional; in short: as §4
Bifidobacterium breve [33] = assay: Antimicrobial activity against 90 mins oxgall-stressed Bifidobacterium breve R0070 after 18 hrs; format: functional; in short: as §2
Bifidobacterium bifidum [34] = assay: Antimicrobial activity against 60 min 1 M HCl-stressed Bifidobacterium bifidum R0071 after 18 hrs; format: functional; in short: as §3
[35] = test system: Bifidobacterium thermophilum; assay: Antimicrobial activity against 90 mins hydrogen peroxide-stressed Bifidobacterium thermophilum ATCC 25866 after 18 hrs; format: functional; in short: as §1
Bifidobacterium longum [36] = assay: Antimicrobial activity against 60 min 1 M HCl-stressed Bifidobacterium longum ATCC 15707 after 18 hrs; format: functional; in short: as §3
Bifidobacterium longum [37] = assay: Antimicrobial activity against 90 mins oxgall-stressed Bifidobacterium longum R0175 after 18 hrs; format: functional; in short: as §2
Bifidobacterium animalis [38] = assay: Antimicrobial activity against 90 mins oxgall-stressed Bifidobacterium animalis ATCC 27536 after 18 hrs; format: functional; in short: as §2
[39] = test system: Bifidobacterium pseudolongum; assay: Antimicrobial activity against Bifidobacterium pseudolongum ATCC 25562; format: functional; in short: as §4
Bifidobacterium longum [40] = assay: Antimicrobial activity against 60 min 1 M HCl-stressed Bifidobacterium longum P/N 601377 after 18 hrs; format: functional; in short: as §3
Bifidobacterium longum [41] = assay: Antimicrobial activity against Bifidobacterium longum R0175; format: functional; in short: as §4
[42] = Antimicrobial activity against Bifidobacterium infantis ATCC 15697; format: functional, Bifidobacterium longum subsp. infantis; conditions: Bifidobacterium longum; in short: as §4
Bifidobacterium breve [43] = assay: Antimicrobial activity against 90 mins oxgall-stressed Bifidobacterium breve ATCC 15700 after 18 hrs; format: functional; in short: as §2
Bifidobacterium breve [44] = assay: Antimicrobial activity against 60 min 1 M HCl-stressed Bifidobacterium breve R0070 after 18 hrs; format: functional; in short: as §3
[45] = test system: Bifidobacterium thermophilum; assay: Antimicrobial activity against 60 min 1 M HCl-stressed Bifidobacterium thermophilum ATCC 25866 after 18 hrs; format: functional; in short: as §3
[46] = test system: Bifidobacterium thermophilum; assay: Antimicrobial activity against Bifidobacterium thermophilum ATCC 25866; format: functional; in short: as §4
Bifidobacterium longum [47] = assay: Antimicrobial activity against 90 mins hydrogen peroxide-stressed Bifidobacterium longum R0175 after 18 hrs; format: functional; in short: as §1

Structure (SMILES): CC1(C)S[C@@H]2[C@H](NC(=O)[C@H](N)c3ccccc3)C(=O)N2[C@H]1C(=O)O [AMPICILLIN]
- MIC (Bifidobacterium bifidum [1]): 0.98 µg/mL (≈ 2.8 µM)
- MIC (Bifidobacterium longum [2]): 0.98 µg/mL (≈ 2.8 µM)
- MIC (Bifidobacterium bifidum [3]): 0.98 µg/mL (≈ 2.8 µM)
- MIC (Bifidobacterium longum [4]): 0.98 µg/mL (≈ 2.8 µM)
- MIC [5]: 0.98 µg/mL (≈ 2.8 µM)
- MIC (Bifidobacterium bifidum [6]): 0.98 µg/mL (≈ 2.8 µM)
- MIC (Bifidobacterium animalis [7]): 0.98 µg/mL (≈ 2.8 µM)
- MIC (Bifidobacterium longum [8]): 0.98 µg/mL (≈ 2.8 µM)
- MIC (Bifidobacterium longum [9]): 0.98 µg/mL (≈ 2.8 µM)
- MIC (Bifidobacterium longum [10]): 0.98 µg/mL (≈ 2.8 µM)
- MIC (Bifidobacterium bifidum [11]): 1.9 µg/mL (≈ 5.44 µM)
- MIC (Bifidobacterium bifidum [12]): 31.2 µg/mL (≈ 89.3 µM)
- MIC (Bifidobacterium breve [13]): 15.6 µg/mL (≈ 44.6 µM)
- MIC (Bifidobacterium breve [14]): 3.9 µg/mL (≈ 11.2 µM)
- MIC (Bifidobacterium longum [15]): 3.9 µg/mL (≈ 11.2 µM)
- MIC (Bifidobacterium longum [16]): 0.98 µg/mL (≈ 2.8 µM)
- MIC (Bifidobacterium animalis [17]): 3.9 µg/mL (≈ 11.2 µM)
- MIC (Bifidobacterium bifidum [18]): 0.98 µg/mL (≈ 2.8 µM)
- MIC [19]: 1.9 µg/mL (≈ 5.44 µM)
- MIC [20]: 0.98 µg/mL (≈ 2.8 µM)
- MIC (Bifidobacterium breve [21]): 3.9 µg/mL (≈ 11.2 µM)
- MIC (Bifidobacterium animalis [22]): 15.6 µg/mL (≈ 44.6 µM)
- MIC [23]: 0.98 µg/mL (≈ 2.8 µM)
- MIC (Bifidobacterium longum [24]): 7.8 µg/mL (≈ 22.3 µM)
- MIC (Bifidobacterium bifidum [25]): 0.98 µg/mL (≈ 2.8 µM)
- MIC (Bifidobacterium breve [26]): 0.98 µg/mL (≈ 2.8 µM)
- MIC (Bifidobacterium longum [27]): 15.6 µg/mL (≈ 44.6 µM)
- MIC (Bifidobacterium bifidum [28]): 0.98 µg/mL (≈ 2.8 µM)
- MIC [29]: 0.98 µg/mL (≈ 2.8 µM)
- MIC (Bifidobacterium longum [30]): 0.98 µg/mL (≈ 2.8 µM)
- MIC (Bifidobacterium breve [31]): 0.98 µg/mL (≈ 2.8 µM)
- MIC (Bifidobacterium bifidum [32]): 0.98 µg/mL (≈ 2.8 µM)
- MIC (Bifidobacterium breve [33]): 0.98 µg/mL (≈ 2.8 µM)
- MIC (Bifidobacterium bifidum [34]): 0.98 µg/mL (≈ 2.8 µM)
- MIC [35]: 3.9 µg/mL (≈ 11.2 µM)
- MIC (Bifidobacterium longum [36]): 3.9 µg/mL (≈ 11.2 µM)
- MIC (Bifidobacterium longum [37]): 0.98 µg/mL (≈ 2.8 µM)
- MIC (Bifidobacterium animalis [38]): 0.98 µg/mL (≈ 2.8 µM)
- MIC [39]: 3.9 µg/mL (≈ 11.2 µM)
- MIC (Bifidobacterium longum [40]): 0.98 µg/mL (≈ 2.8 µM)
- MIC (Bifidobacterium longum [41]): 7.8 µg/mL (≈ 22.3 µM)
- MIC [42]: 7.8 µg/mL (≈ 22.3 µM)
- MIC (Bifidobacterium breve [43]): 3.9 µg/mL (≈ 11.2 µM)
- MIC (Bifidobacterium breve [44]): 3.9 µg/mL (≈ 11.2 µM)
- MIC [45]: 3.9 µg/mL (≈ 11.2 µM)
- MIC [46]: 0.98 µg/mL (≈ 2.8 µM)
- MIC (Bifidobacterium longum [47]): 1.9 µg/mL (≈ 5.44 µM)
